In the library only some 4.1% were active in any assay of this set; here they are far more common.
MrgX1 ag: activates human MrgX1 receptor signaling; Q96LB2; MrgX1-HEK293 cells, Fluo-4 calcium fluorescence, agonist mode; stronger effect = higher value; B-score at 10 µM; 310,000 tested, 0.44% active; AID 588627;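 active means calcium response B-score plate-corrected fluorescence ratio at least 3 library SD, with starting fluorescence B-score inside 5 SD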
Target sequence (Q96LB2 whole entry, looked up): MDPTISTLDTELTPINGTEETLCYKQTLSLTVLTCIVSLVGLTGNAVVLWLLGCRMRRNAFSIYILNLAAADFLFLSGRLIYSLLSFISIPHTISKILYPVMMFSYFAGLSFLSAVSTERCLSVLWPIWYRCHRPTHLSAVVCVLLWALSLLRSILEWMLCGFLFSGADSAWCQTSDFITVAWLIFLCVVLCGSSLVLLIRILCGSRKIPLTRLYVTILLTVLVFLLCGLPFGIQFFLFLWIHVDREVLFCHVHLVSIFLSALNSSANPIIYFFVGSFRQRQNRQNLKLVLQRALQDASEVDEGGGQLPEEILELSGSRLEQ
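Test system: HEK293 cells stably expressing human MrgX1 receptor; Input: fifteen thousand cells per well; Dosing: compound delivered in addition one of three; Schedule: overnight seeding, then 1 h dark dye loading; Technique: Fluo-4 NW calcium fluorescence; Measure: B-scored fluorescence response ratio; Controls: positive and negative controls per plate.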
MrgX1 PAM: allosterically activates human MrgX1 receptor signaling. Q96LB2. MrgX1-HEK293, Fluo-4 calcium flux, FDSS; stronger effect = higher value. B-score at 10 µM. 310,000 tested, 0.63% active;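 active means plate-corrected calcium response at least 3 library SD above typical, normal starting fluorescence, not activating the receptor alone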;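 further: compound read alongside a low EC10 to EC30 dose of BAM8-22 agonist; peak minus trough fluorescence over baseline measured at the second addition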
RGS4 block: human RGS4 inhibition; HEK293 M3R/RGS4 inducible, Fluo-4 calcium flux; stronger effect = higher value; triggered by carbachol at its EC20; 310,000 tested, 0.45% active; B-score at 10 µM; AID 463165;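 active means B-score, a plate-corrected calcium signal, over three deviations above library mean, with baseline fluorescence within five deviations of library mean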;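 further: RGS4 expression induced by doxycycline in cells with stable M3 receptor; B-score is computed from the integrated fluorescence ratio over baseline after carbachol; higher B-score means a larger calcium signal and so more RGS4 inhibition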
MrgX1 antag: blocks BAM8-22 activation of human MrgX1 receptor; MRGX1-HEK293 calcium flux, Fluo-4, BAM8-22 antagonism; stronger effect = lower value; 310,000 tested, 1.3% active; B-score at 10 µM; AID 588676; Q96LB2;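 active means calcium-response B-score plate-corrected more than 3 library SD below zero, starting fluorescence within 5 deviations, no agonist response on first addition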;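 further: peak minus trough fluorescence over baseline after final BAM8-22 challenge near maximal dose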
RGS4 pot: potentiators or activators of RGS4 | HEK293 M3R/inducible RGS4, carbachol calcium flux Fluo4; stronger effect = lower value | 310,000 tested, 0.92% active | B-score at 10 µM;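 active means B-score of the integrated calcium signal more than 4 SD below the library mean, with starting fluorescence not abnormally high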;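 further: negative B-score means reduced calcium response which marks RGS4 activation or potentiation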
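Material: Inducible-RGS4 HEK293 cells carrying M3 receptor; also added: carbachol at ECmax as muscarinic agonist stimulus; incubation: compound preincubation 20 min at room temperature before agonist; signal: Fluo4-AM (2 µM) calcium-flux fluorescence, kinetic read; measure: integrated calcium ratio converted to B score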
Kir21 block: blocks the mouse Kir2.1 inward-rectifier potassium channel. AID 1672. HEK293-Kir2.1, FluxOR thallium flux fluorescence; stronger effect = lower value. B-score at 10 µM. 310,000 tested, 0.85% active. P35561;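 active means fluorescence ratio B-score at or below minus 3 SD of library scores, with starting-brightness B-score within 2 SD, cut at about -4.2 in these data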;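 further: channel flux triggered by added potassium and thallium sulfate stimulus; B-score of peak minus minimum fluorescence over baseline after thallium stimulus; more negative B-score means stronger Kir2.1 block with less thallium influx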
* hit, by the source's call; i = inactive; nt = no result given.

SMILES | MrgX1 ag | MrgX1 PAM | RGS4 block | MrgX1 antag | RGS4 pot | Kir21 block
Cc1cc[n+](-c2nc3ccccc3nc2[N-]S(=O)(=O)c2ccccc2)cc1 | i | i | i | i | i | 0.54
CC(C)(C)C1CCC2(CC1)Nc1cccc3cccc(c13)N2 | i | i | i | i | i | 0.59
COc1ccc(-c2[nH]ncc2CN(CCO)CC23CC4CC(CC(C4)C2)C3)c(OC)c1 | i | i | i | i | i | -5.6*
CCC(=O)C1CCCN(C(=O)c2ccc3nc(-c4cccc(OC)c4)oc3c2)C1 (centres undefined) | i | i | i | i | i | -0.01
COc1ccc(-c2csc(NC(=O)CCn3cnc4ccccc4c3=O)n2)cc1OC | i | i | i | i | i | -0.07
COc1ccc(Oc2cc(NN3CCCCC3)c([N+](=O)[O-])cc2[N+](=O)[O-])cc1OC | i | i | i | i | -8.2* | 0.3
O=c1c(/C=N/OCc2ccc(Cl)cc2Cl)c[nH]n1-c1cccc(Cl)n1 | 45* | i | i | i | i | 0.23
CCNC(=S)N/N=C/c1ccc(OCc2ccc(C(=O)OC)cc2)cc1 | i | i | i | -4.7* | i | 0.03
COc1ccc(CNc2nc(SCC(=O)NCc3ccco3)nc3ccccc23)cc1 | i | i | i | i | i | -1.9
O=[N+]([O-])c1cccc(C2CC(c3ccccc3)=NN2c2ccccc2)c1 (centres undefined) | i | i | i | -7.6* | i | 1.5
Cc1csc(-c2coc3cc(O)cc(C)c3c2=O)n1 | i | i | i | i | i | -0.43
COC(=O)C1=CN(C2CC2)C=C(C(=O)OC)C1c1ccc(C(F)(F)F)cc1 | i | i | i | -6.6* | i | 0.09
COCCN(C(=S)Nc1ccc(C)c(C)c1)C(C)c1ccco1 (centres undefined) | i | i | i | i | i | -0.87
O=C(/C=C/c1cccs1)N1CCC2(CC1)Oc1ccc(F)cc1C(=O)C21CC(c2ccc(Cl)cc2)=NO1 (centres undefined) | i | i | i | -4.5* | i | -0.08
Cc1ccc(S(=O)(=O)NN2Cc3ccccc3C2=N)cc1 | i | i | i | i | i | 0.55
CCC(C)(C)NC(=O)C(c1ccccc1Cl)N(C(=O)CCC(=O)Nc1cc(C)on1)C(C)(C)C (centres undefined) | i | i | i | i | i | -2.1
